Test results reported in ChEMBL document CHEMBL1138232, “Optimization of naphthalimide-imidazoacridone with potent antitumor activity leading to clinical candidate (HKH40A, RTA 502)” (J Med Chem, 2007).

Columns and labels:
Format in all cases: functional
[1] = tested on: KM12; assay: Antitumor activity against human KM12 cells after 48 hrs; settings: KM12, 48 h
How it was run: (§1)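 Tested in the NCI 60 human tumour cell line screen, with continuous drug exposure for 48 h. Values include LC50 derived from the screen.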

[2] = tested on: SF-539; assay: Antitumor activity against human SF539 cells after 48 hrs; settings: SF-539, 48 h; how it was run: as §1
[3] = tested on: OVCAR-4; assay: Antitumor activity against human OVCAR4 cells after 48 hrs; settings: OVCAR-4, 48 h; how it was run: as §1
[4] = tested on: OVCAR-5; assay: Antitumor activity against human OVCAR5 cells after 48 hrs; settings: OVCAR-5, 48 h; how it was run: as §1
[5] = tested on: SK-OV-3; assay: Antitumor activity against human SK-OV-3 cells after 48 hrs; settings: SK-OV-3, 48 h; how it was run: as §1
[6] = tested on: 786-0; assay: Antitumor activity against human 786-0 cells after 48 hrs; settings: 786-0, 48 h; how it was run: as §1
[7] = tested on: A498; assay: Antitumor activity against human A498 cells after 48 hrs; settings: A498, 48 h; how it was run: as §1
[8] = tested on: UO-31; assay: Antitumor activity against human UO31 cells after 48 hrs; settings: UO-31, 48 h
How it was run: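 NCI 60 human tumour cell line screen; 48 h continuous drug exposure. Compounds tested as tri(methanesulfonate) salts, soluble in water and dilute buffers. Dilute solutions are light-sensitive and adsorb to glass or quartz.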

[9] = tested on: PC-3; assay: Antitumor activity against human PC3 cells after 48 hrs; settings: PC-3, 48 h; how it was run: as §1
[10] = tested on: DU-145; assay: Antitumor activity against human DU145 cells after 48 hrs; settings: DU-145, 48 h; how it was run: as §1
[11] = tested on: MCF7; assay: Antitumor activity against human MCF7 cells after 48 hrs; settings: MCF7, 48 h; how it was run: as §1
[12] = Antitumor activity against human […] cells after 48 hrs; how it was run: as §1
[13] = tested on: Hs-578T; assay: Antitumor activity against human HS578T cells after 48 hrs; how it was run: as §1
[14] = tested on: MDA-MB-435; assay: Antitumor activity against human MDA-MB-435 cells after 48 hrs; settings: MDA-MB-435, 48 h; how it was run: as §1
[15] = read-out: Log LC50 (the source's name) (converted)

COc1ccc2c(c1)c(=O)c1c(NCCCN3CCN(CCCN4C(=O)c5cccc6cc([N+](=O)[O-])cc(c56)C4=O)CC3)ccc3ncn2c31.CS(=O)(=O)O
GI50 [1]: 4.37 nM
CC50 [1, 15]: > 1000 nM
TGI ([1]; read-out: Log TGI (converted)): 537 nM
GI50 [2]: 2.75 nM
CC50 [2, 15]: > 1000 nM
TGI ([2]; read-out: Log TGI (converted)): 25.1 nM
GI50 [3]: 4.9 nM
CC50 [3, 15]: > 1000 nM
TGI ([3]; read-out: Log TGI (converted)): 87.1 nM
GI50 [4]: 339 nM
CC50 [4, 15]: > 1000 nM
TGI ([4]; read-out: Log TGI (converted)): > 1000 nM
GI50 [5]: 151 nM
CC50 [5, 15]: > 1000 nM
TGI ([5]; read-out: Log TGI (converted)): > 1000 nM
GI50 [6]: 5.25 nM
CC50 [6, 15]: > 1000 nM
TGI ([6]; read-out: Log TGI (converted)): > 1000 nM
GI50 [7]: 6.61 nM
CC50 [7, 15]: > 1000 nM
TGI ([7]; read-out: Log TGI (converted)): 331 nM
GI50 [8]: 2.69 nM
CC50 [8, 15]: > 1000 nM
TGI ([8]; read-out: Log TGI (converted)): 17.8 nM
GI50 [9]: 3.09 nM
CC50 [9, 15]: > 1000 nM
TGI ([9]; read-out: Log TGI (converted)): 339 nM
GI50 [10]: 3.71 nM
CC50 [10, 15]: > 1000 nM
TGI ([10]; read-out: Log TGI (converted)): > 1000 nM
GI50 [11]: 4.68 nM
CC50 [11, 15]: > 1000 nM
TGI ([11]; read-out: Log TGI (converted)): > 1000 nM
GI50 [12]: 4.79 nM
CC50 [12, 15]: > 1000 nM
TGI ([12]; read-out: Log TGI (converted)): > 1000 nM
GI50 [13]: 14.8 nM
CC50 [13, 15]: > 1000 nM
TGI ([13]; read-out: Log TGI (converted)): > 1000 nM
GI50 [14]: 7.41 nM
CC50 [14, 15]: > 1000 nM
TGI ([14]; read-out: Log TGI (converted)): > 1000 nM
